In ChEMBL document CHEMBL1156207, “Synthesis of mono-carbonyl analogues of curcumin and their effects on inhibition of cytokine release in LPS-stimulated RAW 264.7 macrophages” (Bioorg Med Chem, 2010) one finds Activity and inhibition data, which are given here for 24 compounds.

Active and inactive are the calls of the source. No cut-off for these calls is given here.

In one series the test system is RAW264.7. Kind of series: Antiinflammatory activity against LPS-stimulated mouse RAW264.7 cells assessed as inhibition of IL-6 accumulation at 10 uM pretreated for 2 hrs before LPS challenge after 22 hrs by ELISA relative to control. Type of series: functional.
Conditions: not given
The method in brief: (§1)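 RAW 264.7 cells plated at 4.0 × 10⁵/plate at 37 °C, 5% CO₂, pretreated 2 h with compound or vehicle, then LPS added for 22 h. Secreted cytokine in media measured by ELISA and normalized to total protein of lysed cell pellets from parallel plates. Expressed as percent of LPS control; mean with SE from 3–5 independent experiments.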
For orientation: ELISA stands for enzyme-linked immunosorbent assay.
On to `O=C1/C(=C/c2cccc(Cl)c2Cl)CCC/C1=C\c1cccc(Cl)c1Cl`, for which the outcome was inactive.

For the compound `COc1ccc(/C=C/C(=O)/C=C/c2ccc(OC)cc2OC)c(OC)c1`, the Activity was 60%.

As for `O=C1/C(=C\c2ccccc2C(=O)O)CCC/C1=C\c1ccccc1C(=O)O`, the outcome was inactive.

As for `COc1cc(OC)c(/C=C2\CCC/C(=C\c3c(OC)cc(OC)cc3OC)C2=O)c(OC)c1`, the Activity amounted to 60%.

Take `Cc1ccc(/C=C2\CCC/C(=C\c3ccc(C)cc3C)C2=O)c(C)c1`: the outcome was inactive.

In the case of `COc1ccc(/C=C2\CC/C(=C\c3ccc(OC)cc3OC)C2=O)c(OC)c1`, the Activity was determined as 60%.

With `O=C1/C(=C/c2ccccc2C(=O)O)CC/C1=C\c1ccccc1C(=O)O`, the Activity is recorded as 60%.

For the compound `O=C(/C=C/c1c(F)cccc1F)/C=C/c1c(F)cccc1F`, the Activity is 60%.

Take `O=C1/C(=C/c2cccc(Cl)c2Cl)CC/C1=C\c1cccc(Cl)c1Cl`: the result was inactive.

Take `COc1cc(OC)c(/C=C/C(=O)/C=C/c2c(OC)cc(OC)cc2OC)c(OC)c1`: the Activity was found to be 60%.

On to `O=C1/C(=C/c2c(F)cccc2F)CCC/C1=C\c1c(F)cccc1F`, for which the result was inactive.

Consider `O=C1/C(=C/c2c(F)cccc2F)CC/C1=C\c1c(F)cccc1F`, for which the outcome was inactive.

For `O=C(/C=C/c1ccc(Cl)cc1Cl)/C=C/c1ccc(Cl)cc1Cl`, the result was inactive.

For the compound `O=C1/C(=C/c2cc(F)ccc2F)CC/C1=C\c1cc(F)ccc1F`, the result was inactive.

As to `Cc1ccc(/C=C2\CC/C(=C\c3ccc(C)cc3C)C2=O)c(C)c1`, the outcome was inactive.

In the case of `O=C(/C=C/c1cc(F)ccc1F)/C=C/c1cc(F)ccc1F`, the result was inactive.

On to `O=C1/C(=C/c2cc(F)ccc2F)CCC/C1=C\c1cc(F)ccc1F`, for which the outcome was inactive.

Take `COc1ccc(/C=C2\CCC/C(=C\c3ccc(OC)cc3OC)C2=O)c(OC)c1`: the outcome was inactive.

For the compound `O=C1/C(=C/c2ccc(Cl)cc2Cl)CCC/C1=C\c1ccc(Cl)cc1Cl`, the outcome was inactive.

With `COc1cc(OC)c(/C=C2\CC/C(=C\c3c(OC)cc(OC)cc3OC)C2=O)c(OC)c1`, the result was inactive.

Take `Cc1ccc(/C=C/C(=O)/C=C/c2ccc(C)cc2C)c(C)c1`: the Activity is listed as 60%.

`O=C1/C(=C/c2ccc(Cl)cc2Cl)CC/C1=C\c1ccc(Cl)cc1Cl`: the outcome was inactive.

Turning to `O=C(/C=C/c1ccccc1C(=O)O)/C=C/c1ccccc1C(=O)O`, the outcome was inactive.

The same series, now with this note: Mus musculus, RAW264.7.
As to `CN(C)CCCOc1ccc(/C=C2\CCC/C(=C\c3ccc(OCCCN(C)C)cc3)C2=O)cc1`, the inhibition – broadly, how much of the control response was suppressed – at 10 µM was found to be 97.1%.

Another series deals with RAW264.7. Kind of series: Antiinflammatory activity against LPS-stimulated mouse RAW264.7 cells assessed as inhibition of IL-6 accumulation pretreated for 2 hrs before LPS challenge after 22 hrs by ELISA relative to control. Type of series: functional, cell-based.
Conditions: not given
The method in brief:
(§2)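 Macrophages plated overnight at 4.0 × 10⁶/plate at 37 °C, 5% CO₂, and pretreated 2 h with compound at 1, 2.5, 5.0 and 10 (concentration series), then stimulated with LPS for 22 h. Cytokine in culture media quantified by ELISA and normalized to total cellular protein, measured after lysis in Tris–NP40–SDS buffer and protein assay.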
Turning to `O=C(/C=C/c1c(F)cccc1F)/C=C/c1c(F)cccc1F`, the inhibition result is “Dose-dependent effect”.

On to `CN(C)CCCOc1ccc(/C=C2\CCC/C(=C\c3ccc(OCCCN(C)C)cc3)C2=O)cc1`, for which the inhibition result was “Dose-dependent effect”.

The next series concerns RAW264.7. Kind of series: Cytotoxicity against LPS-stimulated mouse RAW264.7 cells at 10 uM pretreated for 2 hrs before LPS challenge after 22 hrs. Type of series: cell-based. Particulars: raw264.7, 22 h.
Regarding `O=C(/C=C/c1c(F)cccc1F)/C=C/c1c(F)cccc1F`, the Activity result is given as “Non-toxic”.

For the compound `CN(C)CCCOc1ccc(/C=C2\CCC/C(=C\c3ccc(OCCCN(C)C)cc3)C2=O)cc1`, the Activity result is “Non-toxic”.

The next series relates to RAW264.7. Put plainly: Antiinflammatory activity against LPS-stimulated mouse RAW264.7 cells assessed as inhibition of TNFalpha accumulation at 10 uM pretreated for 2 hrs before LPS challenge after 22 hrs by ELISA relative to control. The class given is functional.
Conditions: not given
The method in brief:
as §1
For the compound `O=C1/C(=C/c2cccc(Cl)c2Cl)CCC/C1=C\c1cccc(Cl)c1Cl`, the result was inactive.

As to `COc1ccc(/C=C/C(=O)/C=C/c2ccc(OC)cc2OC)c(OC)c1`, the result was Active.

For `O=C1/C(=C\c2ccccc2C(=O)O)CCC/C1=C\c1ccccc1C(=O)O`, the outcome was inactive.

With `COc1cc(OC)c(/C=C2\CCC/C(=C\c3c(OC)cc(OC)cc3OC)C2=O)c(OC)c1`, the outcome was Active.

As to `Cc1ccc(/C=C2\CCC/C(=C\c3ccc(C)cc3C)C2=O)c(C)c1`, the outcome was inactive.

Regarding `COc1ccc(/C=C2\CC/C(=C\c3ccc(OC)cc3OC)C2=O)c(OC)c1`, the result was inactive.

For the compound `O=C1/C(=C/c2ccccc2C(=O)O)CC/C1=C\c1ccccc1C(=O)O`, the outcome was inactive.

As for `O=C(/C=C/c1c(F)cccc1F)/C=C/c1c(F)cccc1F`, the outcome was Active.

With `O=C1/C(=C/c2cccc(Cl)c2Cl)CC/C1=C\c1cccc(Cl)c1Cl`, the outcome was inactive.

On to `COc1cc(OC)c(/C=C/C(=O)/C=C/c2c(OC)cc(OC)cc2OC)c(OC)c1`, for which the result was Active.

`O=C1/C(=C/c2c(F)cccc2F)CCC/C1=C\c1c(F)cccc1F`: the result was inactive.

As to `O=C1/C(=C/c2c(F)cccc2F)CC/C1=C\c1c(F)cccc1F`, the result was inactive.

For the compound `O=C(/C=C/c1ccc(Cl)cc1Cl)/C=C/c1ccc(Cl)cc1Cl`, the outcome was inactive.

As for `O=C1/C(=C/c2cc(F)ccc2F)CC/C1=C\c1cc(F)ccc1F`, the outcome was inactive.

Consider `Cc1ccc(/C=C2\CC/C(=C\c3ccc(C)cc3C)C2=O)c(C)c1`, for which the outcome was Active.

As to `O=C(/C=C/c1cc(F)ccc1F)/C=C/c1cc(F)ccc1F`, the outcome was inactive.

With `O=C1/C(=C/c2cc(F)ccc2F)CCC/C1=C\c1cc(F)ccc1F`, the outcome was inactive.

Regarding `COc1ccc(/C=C2\CCC/C(=C\c3ccc(OC)cc3OC)C2=O)c(OC)c1`, the result was inactive.

On to `O=C1/C(=C/c2ccc(Cl)cc2Cl)CCC/C1=C\c1ccc(Cl)cc1Cl`, for which the result was inactive.

As for `COc1cc(OC)c(/C=C2\CC/C(=C\c3c(OC)cc(OC)cc3OC)C2=O)c(OC)c1`, the outcome was inactive.

On to `Cc1ccc(/C=C/C(=O)/C=C/c2ccc(C)cc2C)c(C)c1`, for which the result was Active.

On to `O=C1/C(=C/c2ccc(Cl)cc2Cl)CC/C1=C\c1ccc(Cl)cc1Cl`, for which the result was inactive.

As for `CN(C)CCCOc1ccc(/C=C2\CCC/C(=C\c3ccc(OCCCN(C)C)cc3)C2=O)cc1`, the inhibition at 10 µM came out at 96.9%.

Consider `O=C(/C=C/c1ccccc1C(=O)O)/C=C/c1ccccc1C(=O)O`, for which the result was inactive.

In a further series the test system is RAW264.7. Put plainly: Antiinflammatory activity against LPS-stimulated mouse RAW264.7 cells assessed as inhibition of TNFalpha accumulation pretreated for 2 hrs before LPS challenge after 22 hrs by ELISA relative to control. Type of series: functional, cell-based.
Conditions: not given
The essentials:
as §2
With `O=C(/C=C/c1c(F)cccc1F)/C=C/c1c(F)cccc1F`, the inhibition entry was “Dose-dependent effect”.

As for `CN(C)CCCOc1ccc(/C=C2\CCC/C(=C\c3ccc(OCCCN(C)C)cc3)C2=O)cc1`, the inhibition entry is “Dose-dependent effect”.
